ABHD4 inh: ABHD4 (mouse) inhibition, primary FP screen | purified mABHD4, FP-Rh probe fluorescence polarization | inhibition, % at 8.92 µM | hit rate 0.54% among 370,000 | AID 720543;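 active = inhibition exceeding the mean over every tested compound plus 3 SD, cut at about 30% in these data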
Target sequence (Q8VD66 whole entry, looked up): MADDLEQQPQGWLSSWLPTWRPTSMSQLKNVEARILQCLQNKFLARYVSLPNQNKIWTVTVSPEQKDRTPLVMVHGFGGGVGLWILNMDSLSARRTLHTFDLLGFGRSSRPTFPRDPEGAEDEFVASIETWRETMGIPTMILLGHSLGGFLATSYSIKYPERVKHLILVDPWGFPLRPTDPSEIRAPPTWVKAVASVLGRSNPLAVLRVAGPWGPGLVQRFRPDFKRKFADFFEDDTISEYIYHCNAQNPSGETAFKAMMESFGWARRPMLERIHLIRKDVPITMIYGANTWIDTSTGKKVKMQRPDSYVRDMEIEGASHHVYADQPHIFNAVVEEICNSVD
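System: mouse ABHD4 enzyme, wild type / Medium: HEPES pH 7.0, NaCl, Pluronic buffer / Reagent: FP-Rh activity-based fluorescent probe / Control set: S159A mutant high control, sample median low control / Detection: fluorescence polarization with parallel and perpendicular emission, 525/598 nm / Schedule: 45 min + 60 min at 25 °C / Compound dosing: 8.92 µM, single dose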
Tn6 DDE FP: disrupts Tn6 cyclic peptide binding to fibrin D-Dimer-E complex | AID 720509 | Fibrin DD(E) TRITC-Tn6 fluorescence polarization displacement | inhibition, % at 8.3 µM | hit rate 0.21% among 370,000;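 active = inhibition above a per-campaign cutoff: mean of compounds within control limits plus 3 SD, cut at about 15% in these data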
TCR-CD3 inh: inhibitors of human TCR-CD3 interaction; inhibition, % at 9.4 µM; hit rate 0.37% among 360,000; TAMRA-labeled TCR probe fluorescence, biochemical;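 note: recombinant mutant TCR 2C K166C tagged with TAMRA read by polarization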
DDE Tn7 FP inh: DD(E)-Tn7 binding inhibition, primary FP screen; P02675; FP displacement of FITC-Tn7 peptide from fibrin DD(E); 0% = median of compound wells per plate; inhibition, % at 8.3 µM; hit rate 0.13% among 370,000; AID 720508;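 active = inhibition above the mean of compounds falling within the control limits plus 3 SD of them, cut at about 14% in these data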
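Assay system: Human clot-derived fibrin DD(E) complex | Buffer or medium: Tris/NaCl/CaCl2 buffer, pH 7.8 | Repeats: One replicate per compound | Benchmarks: Aha-Tn7 high control | Measure: % inhibition scaled between sample-field median and high-control FP | Schedule: 10 min plus 3 h, room temperature | Signal: Fluorescence polarization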
HTRA1 inhibitor: inhibitors of human serine peptidase HTRA1. recombinant HTRA1, FP-rhodamine activity-based probe, fluorescence polarization. Q92743. hit rate 0.5% among 340,000. inhibition, % at 5.96 µM; in the data active = inhibition above about 36%
HTRA1 inh conf: confirmation of human HTRA1 inhibitors; recombinant HTRA1, FP-rhodamine activity-based probe, fluorescence polarization; inhibition, % at 5.96 µM; hit rate 66% among 1,600; shares compounds with HTRA1 inhibitor;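 active = mean inhibition over three repeats above a set limit taken from the earlier primary screen, cut at about 37% in these data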;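 note: inhibitors block probe binding so polarization drops and inhibition rises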
BSA probe FL: counter-screen for TCR-CD3 interaction inhibitors: BSA probe; shares compounds with TCR-CD3 inh; TAMRA-labeled BSA probe fluorescence counterscreen; inhibition, % at 9.4 µM; hit rate 10% among 1,200; AID 652035; in the data active = inhibition above about 23%
TCR-CD3 inh conf: TCR-CD3 interaction inhibition, confirmation; shares compounds with TCR-CD3 inh; TAMRA-labeled TCR probe fluorescence binding assay; inhibition, % at 9.4 µM; hit rate 48% among 1,200
ABHD4 confirm: confirmation of mouse ABHD4 inhibitors | shares compounds with ABHD4 inh | purified mABHD4, FP-Rh probe fluorescence polarization | inhibition, % at 8.92 µM | hit rate 55% among 1,800 | AID 720658;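 active = mean inhibition across replicates above the hit cutoff set in the primary screen, cut at about 30% in these data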
A number is an active result; n = inactive; x = no result shown. Rows were chosen to be rich in hits. Some 1.3% of all compounds tested hit in one or more screens of this group. Cut-off read from the data, not from the text of the source, unless noted: active = inhibition above about 19%; inactive = the rest.

SMILES	ABHD4 inh	Tn6 DDE FP	TCR-CD3 inh	DDE Tn7 FP inh	HTRA1 inhibitor	HTRA1 inh conf	ABHD4 confirm	others
Cc1nc(CSc2ccc(Cl)cc2)cc(N2CCOCC2)n1	n	n	n	n	n	x	x
Cc1ccc(O)c(N=Cc2cc(Cc3ccccc3)cc([N+](=O)[O-])c2O)c1	34.9	n	n	n	57.9	60.7	n
C=CCn1c(SCC(=O)c2ccc(O)c(O)c2)nnc1-c1ccc(C)cc1	33.5	n	n	n	60.1	66.2	n
CCOc1cc(/C=N/Nc2ccc(S(=O)(=O)Nc3ccccc3C(=O)O)cc2[N+](=O)[O-])cc(Cl)c1O	72.6	n	n	n	75.3	67.8	86.3
O=C1c2ccccc2C(=O)c2c(Nc3ccc(CCO)cc3)ccc(O)c21	48.3	n	n	n	53.3	80.5	75.5
O=c1nc2n(Cc3ccccc3)c3ccccc3cc-2c(=O)[nH]1	n	n	n	n	x	x	x
C/C(=N\NC(=O)c1cc(O)ccc1O)c1cccc(NC(=O)c2ccc(Cl)cc2)c1	57	n	46	n	44	n	42	BSA probe FL=n;TCR-CD3 inh conf=n
O=C(Nc1ccc(Br)cc1F)c1ccc2c(c1)OCCO2	n	n	n	n	n	x	x
Oc1cc(CNCc2ccccc2)c(O)cc1CNCc1ccccc1	41.5	n	n	n	57.0	52.2	57.7
O=C(CC1Nc2cccc3cccc(c23)NC1=O)Nc1ccccc1 (stereo unspecified)	32	n	n	n	72	n	42
CC(C)c1ccccc1NC(=O)Nc1ccc(F)cc1F	n	n	n	n	n	x	x
Cc1ccc2[nH]c(C)c(/C=N/Nc3nc4ccccc4s3)c2c1	31.3	n	n	n	49.4	53.2	43.4
O=C(C[C@H]1CC[C@@H](NC(=O)Cc2cccnc2)[C@@H](CO)O1)NCc1ccc2c(c1)OCO2	n	n	n	n	x	x	x
C=CCn1c(SCC(=O)c2ccc(O)c(O)c2)nnc1-c1ccc(OC)cc1	37.7	n	n	n	55.7	79.1	n
CCN(CCCNc1cc2c(c(N)c1S(=O)(=O)O)C(=O)c1ccccc1C2=O)c1ccccc1	101.7	n	n	n	85.8	83.1	102.6
O=C(C=Cc1ccccc1)c1ccc([N+](=O)[O-])cc1	n	n	n	n	n	x	x
CCS(=O)(=O)N1Cc2ccccc2CC1C(=O)NCc1cccc(OC)c1 (stereo unspecified)	n	n	n	n	n	x	x
O=C(c1ccco1)N1CCN(Cc2cc(=O)c(OCc3ccccc3)co2)CC1	n	n	n	n	n	x	x
Oc1c(I)cc(I)c2cccnc12	32.7	n	n	n	72.1	65.7	n
Cc1ccc2nc(/C(C#N)=C/c3ccc(O)c(O)c3)[nH]c2c1	55	n	n	n	67	92	52
CC(=O)OCCn1c(C)[n+](CCOC(C)=O)c2cc(Cl)c(Cl)cc21	n	n	n	n	n	x	x
COc1ccc(Nc2c([N+](=O)[O-])ccc3c2=NC2(CCCCC2)N=3)cc1	30.5	n	n	n	54.7	51.9	40.3
CCN(CC)c1ccc(N=Cc2cc(Br)ccc2O)cc1	45.1	n	n	n	59.8	n	n
O=C(O)c1ccc(N=N/C(=N\Nc2ccc(C(=O)O)cc2)c2ccccc2)cc1	n	n	n	n	n	x	x
COc1ccc(C(=O)NNC(=O)c2ccncc2)cc1[N+](=O)[O-]	n	n	n	n	n	x	x
O=C(O)c1ccccc1NS(=O)(=O)c1ccc(N/N=C/c2cccc(O)c2O)c([N+](=O)[O-])c1	85.5	n	24.7	n	73.7	77.6	76.7	BSA probe FL=n;TCR-CD3 inh conf=23.6
CC[C@@H]1C=C(C(=O)O)[C@H](c2ccc3c(c2)OCO3)N1S(=O)(=O)c1ccc(C)cc1	n	n	n	n	n	x	x

Compound activity as filed in PubChem.
